Compound activity as filed in PubChem BioAssay.
Shown are actives, neighbours in structure and some others; about 2.3% of the full set was active somewhere.
T cell modulator – T cell immune modulation candidate | 2C CD8+ T cell-vesicle binding, flow cytometry; stronger effect = lower value | 0.068% of 330,000 active | response (vesicle binding), % at 7 µM;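 active means response, share of CD8 T cells binding vesicles, and their 90th percentile fluorescence all below set limits, cut at about 80% in these data, passing the limit was not always enough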;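 further: values below 100% mean blocked vesicle binding to the CD8+ T cells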
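System: murine 2C transgenic CD8+ T lymphocytes; also added: QL9-loaded Drosophila micro-vesicles; times: binding 1.5 h at 37 °C; measured by: flow cytometry, PE anti-B7-1 (FL2) versus Alexa647 anti-CD8 (FL8), PFA-fixed; control set: Peptide-free naked vesicles (low) and QL9 vesicles with 0.7% DMSO vehicle (high)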
Bim-Mcl-1 – human Bim-Mcl-1 interaction inhibition. Q07820. inhibition, % at 10 µM. 0.1% of 190,000 active. Bead-based flow cytometry, Bim peptide-Mcl-1 binding; in the data active means inhibition above about 40%;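 further: 0% = no compound tracer wells and 100% = peptide blocker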
Mcl1-Noxa inh – disrupts binding of human Mcl-1 to Noxa peptide; Q07820; TR-FRET Mcl-1/Noxa peptide binding, 2 h; inhibition, % at 21.7 µM; 1.5% of 220,000 active; AID 1022;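 active means compounds that cut the protein-peptide binding signal by more than 50% relative to plate controls in a single-dose test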;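 further: His-tagged Mcl-1 with rhodamine Noxa BH3 peptide and terbium anti-His antibody; 0% = Mcl-1 plus Noxa peptide wells and 100% = peptide-only wells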
MCL1 BIM primary – MCL1-BIM-BH3 interaction inhibition (human) | inhibition, % at 10.9 µM | 0.68% of 320,000 active | AID 2057 | Q07820 | GST-MCL1 / FITC-Bim-BH3 fluorescence polarization;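 active means inhibition above the mean inhibition of all tested compounds plus 3 SD, set per campaign, cut at about 40% in these data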;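 further: 0% = DMSO wells and 100% = unlabeled Bim-BH3 peptide control; higher means more loss of mP so more displacement of Bim peptide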
Mcl1-Bid inh – Mcl-1/Bid interaction inhibition. TR-FRET Mcl-1/Bid-Dy647 peptide binding, 1536-well. AID 1021. 0.97% of 220,000 active. inhibition, % at 21.7 µM. Q07820;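 active means compounds that cut the binding signal by more than half at the single screening dose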;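 further: His-tagged Mcl-1 with europium anti-His antibody binding Bid BH3 peptide; 0% = Mcl-1 plus peptide wells and 100% = peptide-only wells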
Pemphigus Ab inh – human desmoglein-3 autoantibody binding inhibition; DSG3-coupled beads, scFv-anti-DSG3-GFP binding, flow cytometry; stronger effect = lower value; binding (percent of control), % at 10 µM; 0.48% of 310,000 active; P32926;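 active means binding more than 3 SD below its plate's average and above zero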;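 further: hits lower antibody fragment binding to DSG3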
Target sequence (P32926 whole entry, looked up, the tested form may be a part): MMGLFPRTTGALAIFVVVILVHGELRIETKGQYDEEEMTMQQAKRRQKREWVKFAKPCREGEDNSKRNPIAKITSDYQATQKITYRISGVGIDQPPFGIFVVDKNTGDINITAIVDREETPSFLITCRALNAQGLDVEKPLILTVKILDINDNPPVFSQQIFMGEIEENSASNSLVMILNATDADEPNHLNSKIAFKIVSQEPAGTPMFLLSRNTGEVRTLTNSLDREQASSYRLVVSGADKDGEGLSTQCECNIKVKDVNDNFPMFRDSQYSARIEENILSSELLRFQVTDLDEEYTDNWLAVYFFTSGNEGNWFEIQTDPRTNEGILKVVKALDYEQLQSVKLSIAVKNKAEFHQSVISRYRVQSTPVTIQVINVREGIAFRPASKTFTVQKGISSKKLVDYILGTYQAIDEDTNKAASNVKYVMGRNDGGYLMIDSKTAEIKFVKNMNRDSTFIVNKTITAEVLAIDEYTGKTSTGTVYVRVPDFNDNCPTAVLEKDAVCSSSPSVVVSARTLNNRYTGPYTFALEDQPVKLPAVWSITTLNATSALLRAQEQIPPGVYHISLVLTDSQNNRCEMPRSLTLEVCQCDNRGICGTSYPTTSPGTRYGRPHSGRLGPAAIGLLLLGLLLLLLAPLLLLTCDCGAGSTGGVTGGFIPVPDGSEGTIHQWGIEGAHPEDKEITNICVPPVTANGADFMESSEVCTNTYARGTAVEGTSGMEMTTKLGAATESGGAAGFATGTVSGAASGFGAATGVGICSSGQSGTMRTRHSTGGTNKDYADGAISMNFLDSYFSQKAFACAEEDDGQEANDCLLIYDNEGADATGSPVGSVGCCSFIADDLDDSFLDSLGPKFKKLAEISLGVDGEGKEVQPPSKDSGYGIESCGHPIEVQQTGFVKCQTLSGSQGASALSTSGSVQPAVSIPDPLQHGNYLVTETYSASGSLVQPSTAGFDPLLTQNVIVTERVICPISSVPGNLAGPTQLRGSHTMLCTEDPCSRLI
* hit, by the source's call; i = inactive; / = not tested or not shown.

SMILES | T cell modulator | Bim-Mcl-1 | Mcl1-Noxa inh | MCL1 BIM primary | Mcl1-Bid inh | Pemphigus Ab inh
O=c1[nH]c2ccccc2c2nc3ccccn3c12 | 313.5 | 3.0 | -4.5 | -2.3 | 5.2 | /
Cc1ccccc1CN1CCN(Cc2cc(=O)c3ccccc3[nH]2)CC1CCO (stereo not given) | 165.7 | / | / | 13.1 | / | 98.7
CC(C)N(Cc1ccccc1)C(=O)CCS(=O)(=O)c1ccc2c(c1)oc(=O)n2C | 550.2 | / | / | 7.3 | / | 99.5
Cc1ccc(/C=C2/NC(=O)N(Cc3ccccc3F)C2=O)o1 | i | -8.0 | -17.3 | 27.2 | 25.8 | 124.7
Cc1cc(C2=NNC(=NC3CC3)SC2)c(C)n1Cc1ccco1 | 277.6 | 61.0* | 19.0 | 3.4 | -38.6 | 91.4
Cc1ccc(Cl)cc1N1CCN(C(=O)Cc2c(C(=O)O)[nH]c3ccc(Cl)cc23)CC1 | 233.1 | 2.0 | 20.5 | 4.9 | 17.6 | 22.9*
O=C(/C=C/c1ccc(-c2ccccc2[N+](=O)[O-])o1)c1ccco1 | 367.2 | 2.0 | 66.3* | 31.9 | -58.0 | 87.5
Cc1cc(C)c(C)c(S(=O)(=O)N2CCNC(=O)C2)c1C | / | / | / | / | / | 102.6
COc1ccccc1NC(c1cccnc1)c1ccc2cccnc2c1O (stereo not given) | 145.7 | 0.0 | 50.6* | 17.9 | 8.0 | 92.7
Cc1oc2cc(O)ccc2c(=O)c1-c1cnn(-c2ccccc2)c1 | 347.6 | -1.0 | -14.3 | 10.4 | -58.1 | 100.9
CN(C)S(=O)(=O)N1CCN(S(=O)(=O)c2ccc3ccccc3c2)CC1 | 191.6 | 1.0 | 5.8 | 1.1 | -21.3 | 73.5*
Cc1c(C(=O)c2ccc(F)cc2F)c2ccccn2c1CCc1ccccn1 | / | / | / | / | / | 113.0
CC1CN(C(=O)/C=C/c2ccc(SC(F)F)cc2)CC(C)O1 (stereo not given) | 191.7 | / | / | 5.2 | / | 101.9
Cn1c(=O)c(C(=O)COC(=O)c2cc(-c3ccco3)nc3ccccc23)c(N)n(Cc2ccccc2)c1=O | 292.9 | 2.0 | 96.2* | 3.3 | -8.8 | /
CCOC(=O)c1nc(C)sc1-c1ccnn1S(=O)(=O)c1ccc(C)cc1 | 448.4 | / | 0.5 | 1.6 | 69.4* | 94.5
CC(C)[C@H](NC(=O)Cc1ccccc1)C(=O)OCc1cc(=O)n2c(n1)sc1ccccc12 | 234.6 | -3.0 | 76.2* | 14.5 | 1.9 | 88.2
CC1CN(C(=O)c2cc(S(=O)(=O)N3CCCCC3)ccc2Cl)CC(C)O1 (stereo not given) | 604.2 | / | / | 3.8 | / | 104.2
O=C(Nc1cccc(O)c1)c1c(O)c2ccccc2[nH]c1=O | 171.1 | / | / | -12.9 | / | 101.7
O=C(NCCc1ccc2c(c1)OCCO2)c1cc(S(=O)(=O)N2CCCC2)ccc1Br | / | / | / | / | / | 114.9
O=C(O)c1ccccc1N/N=C/c1c(Sc2nnnn2-c2ccccc2)nc2ccccn2c1=O | 950.6 | / | 78.4* | -47.6 | -24.0 | 130.0
CCC(=O)Nc1ccc(NC(=S)NC(=O)/C=C/c2ccco2)cc1 | 164.5 | / | / | 20.2 | / | 126.0
COC(=O)c1[nH]c2ccc(Cl)cc2c1NC(=O)C1CC1 | 272.0 | 0.0 | 29.8 | 2.1 | -7.0 | /
COc1cc(/C=C2/S/C(=N/S(=O)(=O)c3ccccc3)NC2=O)c([N+](=O)[O-])cc1OC | 307.4 | 0.0 | 29.4 | 46.2* | 20.8 | 102.2
O=CNn1cnc2c(oc3nc(-c4ccccc4)cc(-c4ccco4)c32)c1=O | 409.2 | 4.0 | 39.9 | 1.1 | -28.6 | 77.6*
COc1ccc(NC(=O)CN(C)C(=O)c2cc(-c3ccco3)nc3ccccc23)cc1 | 217.1 | / | / | 34.6 | / | 91.8
SMILES | T cell modulator | Bim-Mcl-1 | Mcl1-Noxa inh | MCL1 BIM primary | Mcl1-Bid inh | Pemphigus Ab inh
O=C(Cc1ccccc1)Nc1ccc(N2CCCCC2)cc1 | 385.7 | 0.0 | 60.7* | 16.9 | -25.6 | 87.4
NS(=O)(=O)c1ccc(CCNc2ccccc2[N+](=O)[O-])cc1 | 237.3 | / | / | 4.2 | / | /
O=C(O)c1ccc2c3c(cccc13)C(=O)N(c1ccccc1)C2=O | 161.8 | 3.0 | -1.7 | 36.9 | -60.8 | 16.2*
CC(NCC1COc2ccccc2O1)C1COc2ccccc2O1 (stereo not given) | 341.9 | / | / | 2.2 | / | 89.2
CCCOc1cccc(CN2CCCCC2c2cccnc2)c1 (stereo not given) | 302.4 | -1.0 | 35.1 | -0.3 | 70.1* | 86.6
CC(C)(C)Cc1c(-c2ccc(F)cc2)nc2ccc(Cl)cn12 | / | / | / | / | / | 110.1
